This passage reports CC50, selectivity ratio and EC50 results from ChEMBL document CHEMBL1155964, “Discovery of diarylpyridine derivatives as novel non-nucleoside HIV-1 reverse transcriptase inhibitors” (Bioorg Med Chem Lett, 2009).

The nature of series [1]: Cytotoxicity against human TZM-bl cells. Type of series: cell-based.
The nature of series [2]: Selectivity index, ratio of CC50 for human TZM-bl cells to EC50 for HIV1 NL4-3. Type of series: toxicity, cell-based. The conditions noted are these: read-out: Ratio CC50/EC50.
The nature of series [3]: Selectivity index, ratio of CC50 for human TZM-bl cells to EC50 for HIV1 RTMDR1. Type of series: toxicity, cell-based. Particulars: read-out: Ratio CC50/EC50.
Series [4] deals with Human immunodeficiency virus 1. In words: Antiviral activity against HIV1 3B infected in human MT2 cells assessed as inhibition of viral replication by p24 antigen assay. Particulars: Human immunodeficiency virus 1, 3B. Type of series: functional, organism-based. A digest of the protocol:
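HIV-1 IIIB replication in MT-2 cells, read as p24 production by ELISA. […] Tested in triplicate; means ± SD.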

Series [5] can be described thus: Selectivity index, ratio of CC50 for human MT2 cells to EC50 for HIV1 3B. Type of series: toxicity, cell-based. Particulars: read-out: Ratio CC50/EC50. A digest of the protocol:
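HIV-1 IIIB replication in MT-2 cells, measured by p24 ELISA to give the EC50. Cytotoxicity in uninfected MT-2 cells measured by XTT to give the CC50. Each run in triplicate and reported as means ± SD. SI = CC50/EC50.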

Series [6] deals with Human immunodeficiency virus 1. Nature of the series: Antiviral activity against HIV1 NL4-3 infected in human TZM-bl cells assessed as inhibition of viral replication. The conditions noted are these: Human immunodeficiency virus 1, NL4-3, TZM-bl. Type of series: functional, organism-based. A digest of the protocol: (§1)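 Tested in triplicate and reported as means ± SD. The RTMDR1 strain carries the RT mutations 74V, 41L, 106A and 215Y.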

The subject of series [7] is Human immunodeficiency virus 1. In words: Antiviral activity against HIV1 RTMDR1 infected in human TZM-bl cells assessed as inhibition of viral replication. Type of series: functional, organism-based. The conditions noted are these: Human immunodeficiency virus 1, RTMDR1, TZM-bl. A digest of the protocol: as §1
Another series relates to MT2. Nature of the series: Cytotoxicity against human MT2 cells after 4 days by XTT assay. Type of series: cell-based. Particulars: mt2, 96 h. (Tetrazolium assays rely on reduction of a dye to a coloured formazan, in cell work by metabolically active cells.)
Series [8] relates to Human immunodeficiency virus 1. Nature of the series: Antiviral activity against HIV1 3B infected in human MT4 cells assessed as inhibition of viral replication. Type of series: functional, organism-based. Particulars: Human immunodeficiency virus 1, 3B.
A short description of series [9]: Selectivity index, ratio of CC50 for human MT4 cells to EC50 for HIV1 3B.

The structures appear in SMILES notation.

A word on the CC50: it is the concentration giving 50% cytotoxicity. Low values mean greater toxicity to the cells, high ones lower toxicity to the cells. What is called EC50 is the concentration that produces a half-maximal response. Take `Cc1cccc(C)c1Oc1ccc([N+](=O)[O-])c(Nc2ccc(C#N)cc2)n1`: the values for the CC50 (in series [1]; in the series with MT2) were more than 55600 nM and 110000 nM, respectively. Moreover, the selectivity ratio in [2] was more than 238; in [3], more than 433; in series [5], 107. For the same compound, the EC50 in [4] worked out at 1030 nM; in [6], 234 nM; in series [7], 128 nM.

`C#Cc1cc(C)c(Oc2ccc([N+](=O)[O-])c(Nc3ccc(C#N)cc3)n2)c(C)c1`: the values for the CC50 (in [1]; with MT2) were more than 52100 nM and 174000 nM, respectively. In addition, the selectivity ratio in series [2] is more than 469; in series [3] it was more than 242; in series [5], 256. For the same compound, the values for the EC50 in series [4], in series [6] and in series [7] were 677 nM, 111 nM and 215 nM, respectively.

As for `Cc1cccc(C)c1Oc1ccc(N)c(Nc2ccc(C#N)cc2)n1`, the CC50 was found to be 8140 nM in [1] and 29900 nM with MT2. Further, the figures for the selectivity ratio in series [2], in [3] and in series [5] were 2020, 2150 and 52, respectively. The EC50 in series [4] is 576 nM; in series [6], 4.02 nM; in series [7] it was 3.78 nM.

With `Cc1cc(C#CC(C)(C)O)cc(C)c1Oc1ccc(N)c(Nc2ccc(C#N)cc2)n1`, the CC50 in series [1] was found to be 8730 nM; in the series with MT2 it was 3540 nM. Further, the selectivity ratio in series [2] was 36; in [3] it was 16; in series [5], 2. The EC50 was determined as 1580 nM in series [4], 241 nM in [6] and 531 nM in series [7].

As to `Cc1cc(C)c(Oc2ccc(N)c(Nc3ccc(C#N)cc3)n2)c(C)c1`, the values for the half-maximal cytotoxic concentration (CC50) (in series [1]; in the series on MT2) were 18600 nM and 10600 nM, respectively. Further, the figures for the selectivity ratio in [2], in series [3] and in series [5] were 11200, 15500 and 182, respectively. Further, the EC50 in series [4] was determined as 58 nM; in series [6], 1.67 nM; in [7], 1.2 nM.

On to `Cc1cc(C)c(Oc2ccc([N+](=O)[O-])c(Nc3ccc(C#N)cc3)n2)c(C)c1`, for which the CC50 is more than 53500 nM in series [1] and 503000 nM with MT2. Moreover, the selectivity ratio in series [2] is more than 2340; in series [3], more than 969; in series [5], 4260. Besides, the EC50 is 118 nM in [4], 22.9 nM in [6] and 55.2 nM in [7].

Turning to `Cc1cc(C#CC(C)(C)O)cc(C)c1Oc1ccc([N+](=O)[O-])c(Nc2ccc(C#N)cc2)n1`, the CC50 is more than 45200 nM in series [1] and 8910 nM with MT2. Moreover, the selectivity ratio is more than 1.09 in [2], more than 1.78 in series [3] and less than 1 in [5]. In addition, the EC50 in series [4] was found to be 23300 nM; in series [6], 41300 nM; in [7], 25500 nM.

As for `C#Cc1cc(C)c(Oc2ccc(N)c(Nc3ccc(C#N)cc3)n2)c(C)c1`, the CC50 in series [1] stood at 9940 nM; in the series with MT2 it was 8250 nM. In addition, the selectivity ratio in series [2] was 1480; in series [3], 1100; in series [5], 20. The EC50 in series [4] turned out to be 424 nM; in series [6] it was 6.7 nM; in series [7], 9.03 nM.

On to `Cc1cc(I)cc(C)c1Oc1ccc(N)c(Nc2ccc(C#N)cc2)n1`, for which the values for the CC50 (in [1]; with MT2) were 16700 nM and 23500 nM, respectively. The selectivity ratio in series [2] came out at 2200; in series [3], 3260; in series [5] it was 297. The EC50 is 79 nM in series [4], 7.6 nM in [6] and 5.13 nM in [7].

Consider `Cc1cc(C#N)cc(C)c1Oc1ccc(N)c(Nc2ccc(C#N)cc2)n1`, for which the figures for the CC50 (in series [1]; in the series on MT2) were 8980 nM and 31800 nM, respectively. The selectivity ratio is 13200 in series [2], 9350 in series [3] and 22700 in series [5]. The EC50 was 1.4 nM in [4], 0.68 nM in series [6] and 0.96 nM in series [7].

In the case of `Cc1cc(I)cc(C)c1Oc1ccc([N+](=O)[O-])c(Nc2ccc(C#N)cc2)n1`, the CC50 in series [1] is more than 41200 nM; in the series on MT2 it was 148000 nM. Further, the selectivity ratio in series [2] was more than 675; in series [3], more than 436; in series [5], 61. Also, the values for the EC50 in [4], in series [6] and in series [7] were 2430 nM, 61 nM and 94.3 nM, respectively.

With `Cc1cc(C#N)cc(C)c1Oc1ccc([N+](=O)[O-])c(Nc2ccc(C#N)cc2)n1`, the CC50 in series [1] was more than 52000 nM; with MT2 it was 50100 nM. Besides, the selectivity ratio in series [2] was more than 2350; in series [3] it was more than 2460; in series [5], 371. Also, the EC50 in series [4] worked out at 135 nM; in series [6], 22.1 nM; in series [7], 21.1 nM.

As for `Cc1cc(CO)cc(C)c1Oc1ccc(N)c(Nc2ccc(C#N)cc2)n1`, the CC50 turned out to be 9340 nM in series [1] and 2190 nM in the series on MT2. In addition, the selectivity ratio in series [2] worked out at 857; in series [3], 372; in [5] it was 391. In addition, the values for the EC50 in [4], in [6] and in series [7] were 6 nM, 10.9 nM and 25.1 nM, respectively.

For the compound `Cc1cc(CO)cc(C)c1Oc1ccc([N+](=O)[O-])c(Nc2ccc(C#N)cc2)n1`, the CC50 is more than 51300 nM in [1] and 116000 nM with MT2. Besides, the selectivity ratio was more than 108 in series [2], more than 58 in series [3] and 603 in series [5]. The EC50 in series [4] was 192 nM; in [6], 477 nM; in series [7], 877 nM.

In the case of `Cc1cc(C)c(Nc2ccnc(Nc3ccc(C#N)cc3)n2)c(C)c1` [DAPIVIRINE], the CC50 in series [1] is more than 304 nM. For the same compound, the selectivity ratio is more than 490 in series [2] and more than 1020 in series [3]. For the same compound, the EC50 in [6] came to 0.62 nM; in [7], 0.298 nM.

Turning to `Cc1cc(C#N)cc(C)c1Oc1nc(Nc2ccc(C#N)cc2)nc(N)c1Br` [ETRAVIRINE], the EC50 in series [8] is 1.58 nM. The selectivity ratio in [9] was found to be 63100.
